The values below come from ChEMBL document CHEMBL4038302, “Fibroblast Activation Protein α Activated Tripeptide Bufadienolide Antitumor Prodrug with Reduced Cardiotoxicity” (J Med Chem, 2017).

Each structure is given as a SMILES string.

One data set deals with Mus musculus. Nature of the data set: Cardiotoxicity in BALB/C nude mouse xenografted with human MDA-MB-231 cells assessed as change in left ventricular internal systole dimension at 12 umol/kg, iv administered starting on day 5 measured after day 22 by echocardiography. In kind it is toxicity, organism-based. The conditions noted are these: in vivo. The procedure, abridged:
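Same MDA-MB-231 xenograft mice, given daily iv doses in 5% HS15 from day 5. After 22 days of dosing, transthoracic echocardiography with a 21 MHz transducer under 1.5% isoflurane, supine. M-mode images taken from the parasternal short-axis view at the papillary muscle; IVSd, IVSs, LVIDd and LVIDs derived, n = 6.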
Background: A xenograft is tissue or cells of one species grown in another, often human tumour cells in immunodeficient mice.

The next data set concerns MDA-MB-435. The data set is described as follows: Antiproliferative activity against wild type human MDA-MB-435 cells expressing FAP-alpha incubated for 48 hrs by MTT assay. Format: functional, cell-based. The conditions noted are these: MDA-MB-435, 48 h. The procedure, abridged: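 Cells grown in DMEM with 10% FBS and 1% penicillin-streptomycin at 37 °C, 5% CO2; 10% heat-inactivated FBS used during cytotoxicity testing to exclude serum FAP activity. Viability read by MTT; IC50 as mean ± SEM of at least three independent experiments. Transfected lines were made from MDA-MB-231 with human FAPα plasmid or empty pCMV6-Entry vector and checked by Western blot at 48 h.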
On the technique in general: Tetrazolium dyes change colour on reduction, which living cells bring about.

Data set [1] is described as follows: Cytotoxicity in BMSC (unknown origin) assessed as cell viability at 1000 nmol/L after 72 hrs by MTT assay. In kind it is cell-based. The settings on record: unidentified, 1 µM.

As a reminder, the IC50 is the concentration that inhibits the measured activity by half. Read a low IC50 as greater potency. As to `C[C@]12CC[C@H](OC(=O)[C@H](Cc3c[nH]c4ccccc34)NC(=O)[C@@H]3CCCN3C(=O)CNC(=O)OCc3ccccc3)C[C@H]1CC[C@@H]1[C@@H]2[C@H](O)C(=O)[C@]2(C)[C@@H](c3ccc(=O)oc3)CC[C@]12O`, the Activity result (with Mus musculus; in data set [1]) was “Non-Toxic” in each case. The molecule further came in with an IC50 with MDA-MB-435 of 10.6 nM.
